Screens from PubChem.
Compounds with a hit are over-represented: about 4.8% of the library has one in this group of screens.
T cruzi inh: inhibitors of intracellular T. cruzi growth, primary screen, luminescence, NIH3T3 host cells; inhibition, % (concentration not given with the values); 1.4% of 300,000 active; T. cruzi beta-gal in NIH3T3, 90 h;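 active means mean inhibition across valid replicates above about 55%, limit read from the data; inconclusive means mean below that limit but half or more replicates reach it; inactive means mean below it, under half of replicates reach it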;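 further: signal also drops with host cell toxicity which is not excluded here; 0% = plate median of DMSO wells and 100% = zero luminescence signal; higher percent means less beta-gal luminescence so fewer parasites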
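System: Mouse NIH/3T3 fibroblasts infected with β-gal-expressing T. cruzi Tulahuen C4 | Quantity: NIH/3T3 cells, 5,000 per well | Reagent: 5000 reporter trypomastigotes per well | Dosing: Compound pinned at 50 nL/well, DMSO | Schedule: 3 h host attachment, then at least 90 h co-culture | Detection: GalScreen luminescence, 60 min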
Efflux pump inh: inhibitors of Candida efflux pumps in yeast, primary screen, S. cerevisiae, Nile Red, multiplex | S. cerevisiae Candida pump triplex | inhibition, % at 10 µM | 0.44% of 330,000 active | AID 485275, 2010;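 active means plate passing quality check with inhibition over a set limit, or well fluorescence over plate mean plus 4 SD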;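 further: Nile Red retained in pooled yeast measured as flow cytometry median fluorescence; 0% = buffer negative control and 100% = Enniatin B positive control; higher means more Nile Red kept so more efflux inhibition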
Mot1-301 SUMO: yeast Mot1-301 growth rescue at high temperature, primary screen, SUMOylation pathway inhibitor project, S. cerevisiae, ATP luminescence, 38.5C; S. cerevisiae Mot1-301 growth rescue; percent above DMSO median, 100 means doubled; growth rescue, % at 18.8 µM; 1% of 320,000 active; AID 2716, 2010;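 active means every valid replicate shows activation above 250% relative to neutral control wells; inactive means the rest, any valid replicate at or below 250%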;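 further: OY570 slx delta 5 strain wells were the positive control but not used for scaling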
WT yeast gro inh: growth inhibition of WT strain, primary screen, mitochondrial fusion inhibitor project, WT and mutant strains, chemical genetic | inhibition, % at 10 µM | 2.1% of 190,000 active | AID 1362, 2008 | mitochondrial fusion phenotypic screen; in the data active means inhibition above about 58%; tested in S. cerevisiae
CSC inhib: cancer stem cell viability inhibitors, primary screen, luminescence | inhibition, % at 7.5 µM | cancer stem cell-like cells viability | 1.1% of 300,000 active; in the data active means inhibition above about 75%; inconclusive means no clear call, values can overlap the other calls; tested in HMLE shEcad cells
Beta apoptosis: inhibitors of cytokine-induced beta cell apoptosis, primary screen, luminescence; 0.8% of 300,000 active; protection from apoptosis, % (test concentration not listed); AID 435005, 2010; INS-1E cytokine-induced death, ATP luminescence, 48 h; percent of positive-control rescue, neutral wells zero;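 active means Every replicate reaches about 75%, or at least half do and their mean reaches it too, limit read from the data; inconclusive means At least half of replicates reach the limit but their mean does not; inactive means Under half of replicates reach the limit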;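 further: 0% = cytokine-treated negative control wells and 100% = positive control rescue; higher means more ATP so stronger rescue from cytokine killing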
The depositor's hits bear a star; ? = inconclusive; . = not tested or not shown.

SMILES	T cruzi inh	Efflux pump inh	Mot1-301 SUMO	WT yeast gro inh	CSC inhib	Beta apoptosis
CCc1c(C)sc2nc(C(C)C)nc(SCC(=O)N3CCc4ccccc4C3)c12	35.2	0.0	-20.7	61.2*	191.7*	104.8*
CC1CCc2c(sc3ncn(N)c(=N)c23)C1 (stereo unspecified)	-4.4	0.1	21.0	.	5.3	-0.1
CC(=O)Nc1ccc(SCC(=O)c2cc(C)n(-c3ccccc3F)c2C)cc1	11.8	0.0	35.9	-28.2	87.4*	-0.7
COc1cc2nc(Nc3ccc(C)c(C)c3)nc(N)c2cc1OC	56.1*	0.0	61.7	.	9.4	6.4
Cc1ccc(NC(=O)c2cc(N3C(=O)CCC3=O)ccc2N2CCOCC2)cc1	-27.7	0.0	.	-0.4	-13.4	8.6
O=C(NCc1ccccc1)c1onc(CSc2ccccc2)c1C(=O)NCC1CC1	58.3*	0.0	-23.0	.	17.4	73.5
Cc1nc(Cl)sc1C(=O)Nc1cccc(Cl)c1C	-10.7	0.3	57.1	-2.6	-7.4	3.9
COc1ccc(CNC(=O)Cn2nc(C)c3c(C)n(-c4ccc(C)cc4)nc3c2=O)cc1OC	-8.8	0.1	10.1	.	3.6	-4.0
CC(=O)Nc1ccc(SCC(=O)c2cc(C)n(Cc3cccs3)c2C)cc1	10.7	0.0	10.0	13.4	106.0*	0.9
CC(=O)Nc1ccc(S(=O)(=O)N(C)CC(=O)OCC(=O)N2CCCC2=O)cc1	-7.8	0.0	-9.0	.	-10.4	-6.7
CCOc1ccc(CN(C)CC(=O)Nc2cc(OC)c([N+](=O)[O-])cc2C)cc1	58.8*	0.1	51.5	-26.5	-9.3	3.5
CCN1CCN(C(=O)c2ccc(CSc3ccc(C)cc3)cc2)CC1	34.7	0.0	-15.7	35.5	154.9*	-17.7
CCOc1ccc(C2CC(=O)N(Nc3ccc([N+](=O)[O-])cc3[N+](=O)[O-])C2=O)cc1 (stereo unspecified)	-8.2	-0.1	-0.4	.	-13.6	-3.5
COc1ccc(Nc2nnc(-c3ccccc3)c3ccccc23)cc1C(=O)N1CCCCC1	-12.9	0.3	3.7	-5.8	96.9*	-1.3
CN(C)CCCNc1ccc(-c2nn(C)c(=O)c3ccccc23)cc1[N+](=O)[O-]	67.6*	0.0	7.6	-1.2	-9.9	8.8
O=C(Nc1ccc(S(=O)(=O)Nc2ncccn2)cc1)C1=NN(c2ccccc2)C(=O)CC1	-10.4	0.2	-9.4	.	-8.8	-3.8
COc1ccc2cc(-c3ccccc3)ncc2c1	9.7	0.2	16.7	.	-3.1	4.6
CCOc1ccccc1NC(=O)c1nc(S(=O)(=O)Cc2cccc(C)c2)ncc1Cl	28.4	0.0	84.5	.	91.4*	96.0*
Cc1cc(C)n2nc(SCC(=O)NC(=O)c3ccc(OC(F)F)cc3)nc2n1	.	0.0	-8.7	.	-3.7	-0.9
N#Cc1ccc(COC(=O)c2cnc3ccccc3n2)cc1	1.8	0.0	-2.0	.	-11.1	-5.5
COC(=O)c1cc(=O)n(Cc2ccco2)c(=Nc2ccc(F)cc2)s1	51.4	-0.1	2.9	13.4	61.8	-14.4
CC(=O)NC(c1cc(Cl)c2ccccc2c1O)C(C)C (stereo unspecified)	.	0.0	2.3	.	24.4	1.5
CC1(c2nnc(-c3cccc(Cl)c3)o2)CC(c2ccccc2)=NO1 (stereo unspecified)	-15.6	-0.1	33.8	.	10.9	0.2
C/C(=N\NC(N)=S)C1(C)CC2(CC(C)(C)OC2=O)C(=O)O1 (stereo unspecified)	-3.1	-0.1	-7.4	.	-3.2	-3.1
Cc1sc(NC(=O)CSc2nnnn2C2CCCCC2)c(C#N)c1C	-2.8	-0.2	-5.2	74.6*	-8.0	-4.1
SMILES	T cruzi inh	Efflux pump inh	Mot1-301 SUMO	WT yeast gro inh	CSC inhib	Beta apoptosis
Cc1ccc(NC(=O)Cc2nn(C)c(=O)c3ccccc23)cc1F	-36.2	0.1	-9.8	11.3	-9.5	86.4*
COc1ccc(-c2noc(N(C)CC(=O)Nc3cccc(C(F)(F)F)c3)n2)cc1	25.7	-0.1	4.7	64.6*	14.3	2.8
O=C(CCn1nc(-c2ccccc2)c2ccccc2c1=O)NCC1CCCO1 (stereo unspecified)	-1.7	0.0	-6.1	63.2*	0.7	-0.8
Cc1cc(C)c(Cn2cnc(-c3ccc([N+](=O)[O-])cc3)c2)c(C)c1	24.4	0.1	26.5	60.1*	30.4	4.1
COc1ccc2sc(-c3ccccc3OC)c(-c3ccc(O)cc3)c2c1	.	0.4	-5.4	.	108.5*	-0.6
O=C(Cn1cncn1)N/N=C/c1cccnc1	-6.4	0.1	53.5	.	2.1	1.1
Brc1ccc(/C=N/Nc2ccc3ccccc3n2)cc1	20.8	-0.1	62.1	60.0*	-31.3	-3.7
O=C(COc1coc(CN2CCN(c3ccccc3)CC2)cc1=O)NC1CCCC1	9.9	0.0	4.1	.	-13.0	.
Fc1ccc(-n2nnc(-c3cccnc3)n2)cc1	-16.4	.	39.4	-0.2	-20.4	-0.8
O=C(CN(c1ccccc1)S(=O)(=O)c1ccccc1[N+](=O)[O-])Nc1ccccc1C(=O)N1CCOCC1	-1.0	0.4	1.4	7.3	3.0	.
COc1cc(Cl)ccc1OCc1cc(C(=O)N2C[C@]3(C)C[C@H]2CC(C)(C)C3)no1	23.8	0.1	-6.1	.	25.8	-5.3
CCCSCCCNC(=O)Cn1c(=O)c2cccn2c2ccccc21	6.4	0.0	13.2	.	-11.1	-9.4
Cc1ccc(OCC(=O)N2CCC(C)CC2)c([N+](=O)[O-])n1	.	0.0	-12.3	.	.	4.9
CN1CCN(C2=C(NS(=O)(=O)c3cccs3)C(=O)c3ccccc3C2=O)CC1	-0.4	0.0	43.8	.	8.3	92.8*
COc1cccc(CN2C(=O)C3CCCN3c3ccc(S(=O)(=O)N4CCOCC4)cc32)c1 (stereo unspecified)	14.7	0.1	5.7	-11.7	3.6	7.7
OC(COc1cccc2ccccc12)CN1CCN(c2ccc(Cl)cc2)CC1 (stereo unspecified)	-1.0	0.1	-3.9	.	77.3*	-2.1
CN(C)/C=C1\C(=O)Oc2ccccc2C1=O	-26.6	0.0	185.9	.	-3.1	.
CCC[C@@H](CNC)NC[C@H](Cc1ccccc1)NCCCCc1ccccc1	31.2	0.1	-2.3	.	132.8*	18.9
Cc1ccccc1C(C)NS(=O)(=O)c1ccc2c(c1)OCCO2 (stereo unspecified)	.	-0.3	7.0	.	-10.2	-3.0
